Where a chain is given by its changes, count along the chain named. Where two headings read alike, the source gives them in different places.

Type in all cases: cell-based
For one assay, the target named is T1, CLC-0 E166Q mutant (Torpedo marmorata, UniProt P21564, C212S/E166Q).
T1 sequence (P21564 1-805 E166Q/C212S): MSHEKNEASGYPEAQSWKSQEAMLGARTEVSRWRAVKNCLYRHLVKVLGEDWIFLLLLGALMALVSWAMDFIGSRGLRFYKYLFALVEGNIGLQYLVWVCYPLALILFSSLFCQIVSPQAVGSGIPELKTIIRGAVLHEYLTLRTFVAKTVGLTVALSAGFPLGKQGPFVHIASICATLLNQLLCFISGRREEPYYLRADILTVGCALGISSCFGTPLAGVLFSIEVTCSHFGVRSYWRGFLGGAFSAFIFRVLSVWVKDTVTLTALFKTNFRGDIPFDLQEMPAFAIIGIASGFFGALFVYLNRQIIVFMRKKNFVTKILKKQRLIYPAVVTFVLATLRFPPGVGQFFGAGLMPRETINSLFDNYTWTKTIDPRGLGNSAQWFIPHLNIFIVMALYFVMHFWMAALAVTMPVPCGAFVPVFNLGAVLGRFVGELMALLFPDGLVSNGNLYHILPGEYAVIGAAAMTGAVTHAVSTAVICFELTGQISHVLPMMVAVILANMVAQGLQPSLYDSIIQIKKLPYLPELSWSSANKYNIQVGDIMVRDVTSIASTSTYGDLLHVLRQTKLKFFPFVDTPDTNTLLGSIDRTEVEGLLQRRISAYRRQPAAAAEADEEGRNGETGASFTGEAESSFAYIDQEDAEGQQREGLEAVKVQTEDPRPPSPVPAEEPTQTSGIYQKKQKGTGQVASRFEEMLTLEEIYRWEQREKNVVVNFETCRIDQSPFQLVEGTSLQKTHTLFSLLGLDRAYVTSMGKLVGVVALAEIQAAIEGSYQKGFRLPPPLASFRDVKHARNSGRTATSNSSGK
Description: Single-channel recordings, channels expressed in Xenopus oocytes. To be noted: 0.1 mM CPA; −100 mV. In a few lines: (§1)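 Single channels were expressed in Xenopus oocytes from cRNA made from a pBluescript construct. Currents were recorded at −100 mV with cytoplasmic CPA at 100 μM, filtered at 200 Hz (four-pole Bessel) and digitized at 1 kHz. Average dwell time of nonconducting events was analysed from the single-channel traces.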

Assay [1] deals with T2, CLC-0 E166C/K519M mutant (E127/K519M) (Torpedo marmorata, UniProt P21564, C212S/E166C/K519M).
T2 sequence (P21564 1-805 E166C/C212S/K519M): T1 sequence (P21564 1-805 E166Q/C212S) with Q166C, K519M
To be noted: for IC50: read-out: Apparent affinity (K1/2). Summed up:
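CLC-0 mutants in the C212S background were transfected into HEK293 cells with lipofectamine and recorded 1–3 d later as excised inside-out patches. Both sides held 130 mM NaCl, 5 mM MgCl2, 10 mM HEPES and 1 mM EGTA, pH 7.4. CPA was perfused continuously onto the cytoplasmic face. Steady-state current over the last 10 ms was normalized to bracketing blocker-free controls and fitted to a Langmuir function for K1/2. Values are mean ± SEM of ~4–6 patches.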

The next assay addresses T3, CLC-0 E166A mutant (Torpedo marmorata, UniProt P21564, C212S/E166A).
T3 sequence (P21564 1-805 E166A/C212S): T1 sequence (P21564 1-805 E166Q/C212S) with Q166A
As to the kind of experiment: Single-channel recordings, channels expressed in Xenopus oocytes. Conditions: 0.1 mM CPA cytoplasmic side; −100 mV. In a few lines: as §1

Take `O=C(O)COc1ccc(Cl)cc1` [CPA, p-chlorophenoxy acetate]: the “long blocked state in single-channel trace” value at CLC-0 E166Q mutant is on record as “absent”. Moreover, the IC50 in assay [1] (−40 mV) worked out at 378 ± 7 µM; in assay [1] (−60 mV), 271 ± 5 µM; in assay [1] (−80 mV), 194 ± 4 µM; in assay [1] (−100 mV), 141 ± 5 µM; in assay [1] (−120 mV), 98 ± 4 µM; in assay [1] (−140 mV) it was 69 ± 4 µM. Also, the IC50 in assay [1] (−160 mV) was 51 ± 4 µM. Further, the apparent koff in assay [1] (−160 mV) is 10.5 s⁻¹. For the same compound, in assay [1] (−160 mV), the apparent kon came out at 170000 M⁻¹ s⁻¹. Besides, the “averaged time of nonconducting (blocked) events” value on CLC-0 E166A mutant is around 55 ms.

The record behind these values is publication PMC2606940 (The Journal of General Physiology, 2009).
